Measurements reported in publication PMC4390023 (The British journal of nutrition, 2013).
Entries after “also recorded” stand apart in the source; their conditions may differ. One block for each compound: values may come before it.

Assays:
[1] = test system: RARβ; details: cited from earlier work
[2] = test system: RARγ; details: cited from earlier work
[3] = test system: RARα; details: cited from earlier work
[4] = cited from earlier work; for Estimates of bioactivity in rats, that of ROH: ref estimates of the 1950's
[5] = Study 1 growth assay; assay type: in vivo, rat; details: for Bioactivity compared with retinol: from body weights and area-under-the-response curves, equimolar 50 nmol/d; for Area-under-the growth curve, difference from control / Bioactivity from area-under-the growth curve, % of retinol / Bioactivity from final body weight, % of retinol / Final body weight / Area-under-the growth curve: rats, 50 nmol/d for 5 weeks; for Bioactivity from area-under-the growth curve, % of retinol: control subtracted, relative to retinol group; for Bioactivity from final body weight, % of retinol: difference from control relative to retinol group; for Final body weight / Area-under-the growth curve: mean, n 10; for Area-under-the growth curve: trapezoidal
In short: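 Weanling (21-d) male Sprague Dawley rats (n 40) were fed a vitamin A-deficient diet and weighed daily. At week 9 they were split into four weight-matched groups (n 10) and given 50 nmol/d oral retinoid acetate in 100 µl cottonseed oil, or vehicle alone. Rats were killed 5 weeks after dosing began. Body-weight AUC was by trapezoidal approximation, and bioactivity from ending weights versus the retinol group. ANOVA; means (SD).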

[6] = rats maintained on DR; cited from earlier work
[7] = test system: retinol transporter; details: cited from earlier work
[8] = Study 1 tissue and serum ROH, αR and DR by HPLC; assay type: in vivo, rat; details: for Lung ROH concentration / Spleen ROH concentration: rats, 50 nmol/d oral, 5 weeks, mean, n 10
[9] = high doses given to dams; not to the extent of retinoic acid alone; cited from earlier work
[10] = Study 3 retinol and α-retinol in liver, kidney and serum after the final dose; assay type: in vivo, rat; details: for Liver αR: 3.5 µmol/day for 21 days, n 5
[11] = in vitro and in vivo models; cited from earlier work
[12] = Study 3 toxicity study: serum chemistry panel and liver histology; assay type: in vivo, rat; details: 3.5 µmol/d for 21 d; for Hepatotoxicity: rats killed 1, 8 and 15 d after the last dose
[13] = Study 2 interaction study: graded αR with 70 nmol ROH/d, serum and liver; assay type: in vivo, rat; details: for Liver αR / Total dose liver retention: 3 weeks
In short: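 Each received oral daily 70 nmol reference retinoid plus 0, 17.5, 35 or 70 nmol test retinoid (as acetate) in 100 µl cottonseed oil. Rats were killed after 3 weeks. Serum and saponified liver were run on isocratic C18 HPLC-UV in acetonitrile:water 87.5:12.5 with 10 mM ammonium acetate. ANOVA; means (SD).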

[14] = test system: apo-RBP; details: cited from earlier work
[15] = given intraperitoneally; cited from earlier work

Structure (SMILES): CC1=C(/C=C/C(C)=C/C=C/C(C)=C/C(=O)O)C(C)(C)CC=C1 [3,4-Didehydroretinoic acid]
Affinity for RARβ [1]: same affinity as retinoic acid | Affinity for RARγ [2]: same affinity as retinoic acid | Affinity for RARα [3]: same affinity as retinoic acid

Lung ROH concentration [8]: not detected | Spleen ROH concentration [8]: not detected | Serum DR in DR-dosed rats, times less than serum ROH in ROH-dosed rats ([8]; study 1): 2.6 times
Structure (SMILES): CC1=C(/C=C/C(C)=C/C=C/C(C)=C/CO)C(C)(C)CC=C1 [3,4-Didehydroretinol, 3,4-didehydroretinol]
Biological activity compared with ROH [4]: 40% | Estimates of bioactivity in rats, that of ROH [4]: 40% | Bioactivity compared with retinol [5]: 120–130% | Area-under-the growth curve, difference from control [5]: 1000 | Bioactivity from area-under-the growth curve, % of retinol [5]: 127% | Bioactivity from final body weight, % of retinol [5]: 119% | Final body weight [5]: 560 g | Area-under-the growth curve [5]: 1867 g·days | Retina integrity [6]: normal retina integrity | Rate of carriage by the retinol transporter from the intestine [7]: at the same rate as ROH

Structure (SMILES): CC(=O)OC/C=C(C)/C=C/C=C(C)/C=C/C1=C(C)C=CCC1(C)C [3,4-didehydroretinyl acetate]
Terata in fetuses [9]: caused terata in fetuses

Kidney ROH relative to liver ROH ([8]; study 1): 7 times | Liver reserves, times less than deficiency cut-off (<70 nmol ROH/g liver) ([8]; study 1, ROH group): 14 times
Structure (SMILES): CC1=C(/C=C/C(C)=C/C=C/C(C)=C/CO)C(C)(C)CCC1 [Retinol, retinol, reference compound]
Area-under-the growth curve, difference from control [5]: 787 | Bioactivity from area-under-the growth curve, % of retinol [5]: 100% | Bioactivity from final body weight, % of retinol [5]: 100% | Final body weight [5]: 546 g | Area-under-the growth curve [5]: 1654 g·days

Structure (SMILES): CC(=O)OC/C=C(C)/C=C/C=C(C)/C=C/C1=C(C)CCCC1(C)C [retinyl acetate, reference compound]
Terata in fetuses [9]: caused terata in fetuses

Structure (SMILES): CC1=CCCC(C)(C)C1/C=C/C(C)=C/C=C/C(C)=C/CO (stereo not drawn) [α-Retinol, α-retinol]
Activity relative to retinol (ROH), growth-promoting activity in rats [4]: 2.1% | Bioactivity [4]: 2.6% | Biopotency versus US Pharmacopeia Vitamin A Reference Standard ([4]; rat growth and liver storage bioassays): approximately 2% | Estimates of bioactivity in rats, that of ROH [4]: 2% | Biopotency of all-trans-retinyl acetate ([4]; ref previous reports): 2% | Growth rate relative to ROH ([5]; classic growth assay, 50 nmol/d): about 50% | Bioactivity compared with retinol [5]: 40–50% | Area-under-the growth curve, difference from control [5]: 298 | Final body weight [5]: 508 g | Area-under-the growth curve [5]: 1165 g·days | α-Retinyl esters circulating in the blood, share of total retinol ([10]; at αR concentrations >1.7 µmol/g liver): > 10% | Induction of signs of hypervitaminosis A [11]: very effective at inducing signs of hypervitaminosis A | Toxicity compared with control rats [12]: No toxicity was evident | Hepatotoxicity [12]: no hepatotoxicity occurred | Stellate cell hypertrophy ([12]; liver sections, hematoxylin and eosin): No stellate cell hypertrophy was detected | Liver αR ([13]; 17.5 nmol αR/d + 70 nmol ROH/d): 262 (SD 34) nmol/liver | Total dose liver retention ([13]; 17.5 nmol αR/d + 70 nmol ROH/d): 71.3% | Liver αR ([13]; 35 nmol αR/d + 70 nmol ROH/d): 449 (SD 23) nmol/liver | Total dose liver retention ([13]; 35 nmol αR/d + 70 nmol ROH/d): 61.1% | Liver αR ([13]; 70 nmol αR/d + 70 nmol ROH/d): 893 (SD 138) nmol/liver | Total dose liver retention ([13]; 70 nmol αR/d + 70 nmol ROH/d): 60.7% | Serum αR ([13]; study 2, 17.5-70 nmol αR/d + 70 nmol ROH/d): undetectable | Cumulative αR doses recovered in the liver ([13]; study 2, with 70 nmol ROH/d): 61–71% | Binding in vitro with apo-RBP [14]: failed to bind | Lung ROH concentration [8]: not detected | Spleen ROH concentration [8]: not detected | Cumulative αR doses recovered in the liver ([8]; study 1, ROH not made available): 0.3% | Serum ROH concentration ([8]; study 1, rats fed 50 nmol/d): ≤ 0.10 µmol/L

Liver αR ([10]; day 1 after final dose): 2300 nmol/g | Liver αR ([10]; day 8 after final dose): 1750 nmol/g | Liver αR ([10]; day 15 after final dose): 1770 nmol/g
Structure (SMILES): CC(=O)OC/C=C(C)/C=C/C=C(C)/C=C/C1C(C)=CCCC1(C)C (stereo not drawn) [α-retinyl acetate]
Hepatotoxicity [12]: No hepatic toxicity was observed; also recorded: No hepatotoxicity was noted | Growth of hamsters [15]: sustains growth of hamsters
